How the values were obtained:
Format in all cases: functional, organism-based
[1] = system: Colon carcinoma cell; assay: Tested for net cell kill tumor burden reduction during therapy at the dose 2.5 mg/kg in colon carcinoma; set-up: dose 2.5 mg/kg; conditions: Mus musculus
[2] = system: L1210; assay: Tested for median life span against solid tumor L1210 Pt-resistant leukemia at 1.5 mg/kg per injection in experiment 1; conditions: Mus musculus
Summary of the method: (§1)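 CD2F1 mice weighing 18–22 g were inoculated IP with leukemia cells on day 0. Compounds in 0.9% saline were given IP in three injections, dosed by average cage weight, over a dose range from toxic to ineffective. Median life span was recorded, with cause of death assessed at necropsy and 60-day survivors counted as cured.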

[3] = system: L1210; assay: Tested for median life span against solid tumor L1210 Pt-resistant leukemia at 1.6 mg/kg per injection in experiment 2; conditions: Mus musculus; summary of the method: as §1
[4] = system: L1210; assay: Tested for the ratio of number of survivors / total number after 60 days at the dose of 2.5 mg/kg per injection against murine leukemia L1210 experiment 2; conditions: Mus musculus
Summary of the method: (§2)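 CD2F1 (Balb/c × DBA/2F1) mice, 18–22 g, randomized and inoculated IP with counted leukemia cells on day 0, then re-randomized. Three IP treatments, dissolved in 0.9% saline and dosed on average cage weight, with dose in mg/kg per injection across a full toxic-to-ineffective range. Median life span and %T/C were recorded. Survivors at 60 days were counted as cured and excluded from %T/C.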

[5] = system: L1210; assay: Tested for the ratio of number of survivors / total number after 60 days at the dose of 3.0 mg/kg per injection against murine leukemia L1210 experiment 1; conditions: Mus musculus; summary of the method: as §2
[6] = system: L1210; assay: Tested for in vivo weight change against murine L1210 Pt-resistant leukemia at the dose of 3.0 mg/kg per injection in experiment 1; conditions: Mus musculus
Summary of the method: (§3)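 Leukemia life-span assays used CD2F1 (Balb/c × DBA/2F1) mice weighing 18–22 g. Cells were inoculated IP on day 0, and compounds in 0.9% saline were given IP, dosed by average cage weight. Weight change is the difference in mean group weight between the last and first treatment days.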

[7] = system: L1210; assay: Tested for in vivo weight change against murine L1210 leukemia at the dose of 1.6 mg/kg per injection in experiment 2; conditions: Mus musculus; summary of the method: as §3
[8] = system: L1210; assay: Tested for median life span against solid tumor L1210 leukemia at 2.5 mg/kg per injection in experiment 2; conditions: Mus musculus; summary of the method: as §1
[9] = system: L1210; assay: Tested for the ratio of treated and control against solid tumor murine L1210 Pt-resistant leukemia 3.0 mg/kg per injection in experiment 1;T/C; conditions: Mus musculus
Summary of the method: (§4)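 Murine leukemia life span assay in CD2F1 (Balb/c × DBA/2F1) mice, 18–22 g, randomized, with IP tumor cell inoculation on day 0. Depending on the model, the inoculum was 1 × 10^4 cells with IP dosing on days 3, 7 and 11, or 1 × 10^6 cells with IP dosing on days 1, 5 and 9. Drug was given in 0.9% saline, mg/kg per injection, by average cage weight. Read-outs were median day of death and %T/C. Mice alive 60 days after treatment counted as cured and were excluded.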

[10] = system: L1210; assay: Tested for the ratio of treated and control against solid tumor murine L1210 leukemia 1.5 mg/kg per injection in experiment 1; T/C; conditions: Mus musculus; summary of the method: as §4
[11] = system: L1210; assay: Tested for the ratio of treated and control against solid tumor murine L1210 leukemia 1.6 mg/kg per injection in experiment 2; T/C; conditions: Mus musculus; summary of the method: as §4
[12] = system: L1210; assay: Tested for the ratio of number of survivors / total number after 60 days at the dose of 1.5 mg/kg per injection against murine leukemia L1210 experiment 1; conditions: Mus musculus; summary of the method: as §2
[13] = system: Mus musculus; assay: Tested for the ratio of treated and control tumor to reach 750 mg against murine solid tumor colon carcinoma 2.5 mg/kg per injection
[14] = system: Mus musculus; assay: Tested for in vivo weight change against murine B16 melanoma at the dose of 4.0 mg/kg per injection
Summary of the method: (§5)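 B6C3F1 (C57BL/6 × C3HF1) mice weighing 18–22 g received trocar tumor fragments SC on day 0. Compounds in 0.9% saline were given IP on a three-injection schedule, dosed by average cage weight. Weight change is the maximum treatment-related weight loss during the growth-delay assay.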

[15] = system: Mus musculus; assay: Tested for in vivo weight change against murine M5076 sarcoma at the dose of 4.0 mg/kg per injection; summary of the method: as §5
[16] = system: Mus musculus; assay: Tested for in vivo weight change against murine P388 leukemia at the dose of 3.7 mg/kg per injection in experiment 2; summary of the method: as §3
[17] = system: Mus musculus; assay: Tested for in vivo weight change against murine colon carcinoma at the dose of 2.5 mg/kg per injection
[18] = system: Mus musculus; assay: Tested for the ratio of number of survivors / total number after 60 days at the dose of 3.7 mg/kg per injection against murine P388 Pt-resistant leukemia; summary of the method: as §2
[19] = system: M5076; assay: Tested for net cell kill tumor burden reduction during therapy at the dose 4.0 mg/kg in M5076 sarcoma; set-up: dose 4 mg/kg; conditions: Mus musculus
[20] = system: Mus musculus; assay: Tested for the ratio of treated and control against solid tumor murine P388 Pt-resistant leukemia 3.7 mg/kg per injection; T/C; summary of the method: as §4
[21] = system: L1210; assay: Tested for in vivo weight change against murine L1210 leukemia at the dose of 6.0 mg/kg per injection in experiment 1; conditions: Mus musculus; summary of the method: as §3
[22] = system: L1210; assay: Tested for the ratio of number of survivors / total number after 60 days at the dose of 5.0 mg/kg per injection against murine leukemia L1210 experiment 2; conditions: Mus musculus; summary of the method: as §2
[23] = system: L1210; assay: Tested for median life span against solid tumor L1210 Pt-resistant leukemia at 10 mg/kg per injection in experiment 2; conditions: Mus musculus; summary of the method: as §1
[24] = system: L1210; assay: Tested for median life span against solid tumor L1210 Pt-resistant leukemia at 4.0 mg/kg per injection in experiment 1; conditions: Mus musculus; summary of the method: as §1
[25] = system: L1210; assay: Tested for the ratio of number of survivors / total number after 60 days at the dose of 6.0 mg/kg per injection against murine leukemia L1210 experiment 1; conditions: Mus musculus; summary of the method: as §2
[26] = system: L1210; assay: Tested for in vivo weight change against murine L1210 Pt-resistant leukemia at the dose of 6.0 mg/kg per injection; conditions: Mus musculus; summary of the method: as §3
[27] = system: L1210; assay: Tested for median life span against solid tumor L1210 leukemia at 10 mg/kg per injection in experiment 2; conditions: Mus musculus; summary of the method: as §1
[28] = system: L1210; assay: Tested for median life span against solid tumor L1210 leukemia at 5.0 mg/kg per injection in experiment 2; conditions: Mus musculus; summary of the method: as §1
[29] = system: L1210; assay: Tested for median life span against solid tumor L1210 leukemia at 6.0 mg/kg per injection in experiment 1; conditions: Mus musculus; summary of the method: as §1
[30] = system: L1210; assay: Tested for the ratio of treated and control against solid tumor murine L1210 Pt-resistant leukemia 10 mg/kg per injection in experiment 2; T/C; conditions: Mus musculus; summary of the method: as §4
[31] = system: L1210; assay: Tested for the ratio of treated and control against solid tumor murine L1210 Pt-resistant leukemia 4.0 mg/kg per injection in experiment 1; T/C; conditions: Mus musculus; summary of the method: as §4
[32] = system: M5076; assay: Tested for net cell kill tumor burden reduction during therapy at the dose 9.0 mg/kg in M5076 sarcoma; set-up: dose 9 mg/kg; conditions: Mus musculus
Summary of the method: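 Solid tumor growth delay assay; B16 melanoma and M5076 sarcoma were run in B6C3F1 (C57BL/6 × C3HF1) mice of 18–22 g. Tumor fragments were implanted SC on day 0, then drug in 0.9% saline was given IP on days 1, 5, 9 or days 3, 7, 11, mg/kg per injection. T − C is the difference in days for treated and control tumors to reach 750 mg. Net log cell kill is tumor burden reduction during therapy. Cured mice were excluded.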

[33] = system: Mus musculus; assay: Tested for in vivo weight change against murine B16 melanoma at the dose of 9.0 mg/kg per injection; summary of the method: as §5
[34] = system: Mus musculus; assay: Tested for median life span against solid tumor P388 Pt-resistant leukemia at 5.0 mg/kg per injection; summary of the method: as §4

[Pt(cis-1,4-dach)CL2]
Log net cell kill [1]: -0.4 | MLS [2]: 15.7 days | MLS [3]: 15 days | 60-day survivors [4]: 1 | 60-day survivors [5]: 1 | Weight change [6]: -4.3 g | Weight change [7]: 0.9 g | MLS [8]: 22.5 days | Ratio [9]: 167% | Ratio [10]: 217% | Ratio [11]: 229% | 60-day survivors [12]: 0 | T-C [13]: 3.8 days | Weight change [14]: -2.6 g | Weight change [15]: -5.5 g | Weight change [16]: -6 g | Weight change [17]: -4.2 g | Survivors [18]: 0 | Log net cell kill [19]: 0.6 | T/C [20]: 177%

CISPLATIN
Weight change [21]: -1.9 g | Survivors [22]: 0 | MLS [23]: 12.4 days | MLS [24]: 11.1 days | Survivors [25]: 1 | Weight change [26]: -3.7 g | MLS [27]: 18.5 days | MLS [28]: 16 days | MLS [29]: 18.5 days | Ratio [30]: 120% | Ratio [31]: 109% | Log net cell kill [32]: 0.8 | Weight change [33]: -4.5 g | MLS [34]: 19.3 days

Source: ChEMBL document CHEMBL1127616, “Synthesis, structural characterization, and antitumor properties of a novel class of large-ring platinum(II) chelate complexes incorporating the cis-1,4-diaminocyclohexane ligand in a unique locked boat conformation” (J Med Chem, 1994)
